PubChem BioAssay
The source made the active and inactive calls.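 The calls were made as follows, unless noted: active = mean duplicate activation above the buffer control mean plus 5 SD of those controls; inactive = the rest.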

Tests used:
[1] = thallium flux activation in parental CHO cells, counter-screen for KCNQ1 potentiator project (AID 493006;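 active = duplicate-averaged activation above buffer control mean plus 5 SD of those controls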); details: parental CHO-K1 cells, FluxOR thallium flux, at 10 µM; hits give high values
Method in brief: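 Benchmarks – buffer and R-L3 controls · Assay system – untransfected host CHO-K1 cells with FluxOR thallium dye · Measure – fluorescence change ratio scaled 0% buffer, 100% R-L3 · Technique – kinetic thallium-flux fluorescence · Timing – overnight 37 °C plating, 90 min RT dye, 20 min compound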

[2] = biological target: Potassium voltage-gated channel subfamily KQT member 1 (Homo sapiens) (UniProt P51787); assay: KCNQ1 potassium channel potentiators, confirmation, FluxOR thallium flux, CHO cells, duplicates (AID 493007;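 active = potentiation averaged over duplicate wells exceeding buffer-only control mean by more than 3 SD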;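 as to outcome: cells depolarized by a potassium plus thallium sulfate stimulus after compound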); details: KCNQ1 cell line, FluxOR thallium flux fluorescence, at 10 µM; hits give high values, % of reference activator effect, buffer zero
Method in brief: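 Material: CHO cells stably expressing the KCNQ1 potassium channel / Times: dye 90 min then compound 20 min, both at room temperature / Detection: kinetic thallium influx fluorescence with FluxOR dye, 10 s baseline, 110 s post-stimulus / Benchmarks: buffer-only wells as 0% and R-L3 activator as 100% / Replicates: each compound tested in duplicate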

[3] = biological target: Potassium voltage-gated channel subfamily KQT member 2 (Rattus norvegicus) (UniProt O88943); assay: rat KCNQ2 channel potentiation, selectivity assay for KCNQ1 potentiator project, KCNQ2-CHO-K1 cells (AID 493009;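 active = mean duplicate potentiation above the buffer control mean plus 5 SD of buffer wells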;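 also: assay conditions were tuned for KCNQ1 rather than KCNQ2 modulators; signal is max minus min fluorescence divided by baseline after thallium stimulus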); details: FluxOR thallium flux fluorescence, at 10 µM; hits give high values, scaled: buffer 0, activator control 100
[4] = biological target: Potassium voltage-gated channel subfamily KQT member 1 (Homo sapiens) (UniProt P51787); assay: KCNQ1 channel current potentiators, confirmation, orthogonal assay for KCNQ1 potentiator project, IonWorks patch clamp, KCNQ1-CHO cells (AID 493184;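 active = current rise at least 3 SD above the untreated control mean in each of two repeat wells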); details: automated patch clamp current, at 10 µM; hits give high values
Method in brief: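 Probe or stimulus: depolarizing pulse to +40 mV from -90 mV; Material: CHO cells carrying KCNQ1; Compound: one dose, 10 µM final; Signal: automated voltage clamp, amphotericin B perforated patch; Read-out basis: percent current increase versus pre-compound level; Buffer or medium: pH 7.4 external bath; Replication: duplicates.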

[5] = biological target: Potassium voltage-gated channel subfamily E member 1 (Homo sapiens) + Potassium voltage-gated channel subfamily KQT member 1 (Homo sapiens) (UniProt P15382+P51787); assay: KCNQ1/KCNE1 complex potentiators, confirmation, selectivity assay for KCNQ1 potentiator project, thallium flux, CHO-K1 KCNQ1/E1 cells (AID 493186); details: FluxOR thallium flux, at 10 µM; hits give high values
Method in brief: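 system = KCNQ1/E1-expressing stable CHO-K1 cell line | doses = single compound concentration per well | times = dye 90 min, compound 20 min, room temperature | measured by = FluxOR Tl+ flux fluorescence, kinetic read | evaluation = fluorescence rise relative to baseline, as percent of R-L3 response above buffer | controls = buffer and R-L3 | replicates = duplicate wells per compound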

Sequence of Potassium voltage-gated channel subfamily KQT member 1 (Homo sapiens) (P51787 whole entry, looked up): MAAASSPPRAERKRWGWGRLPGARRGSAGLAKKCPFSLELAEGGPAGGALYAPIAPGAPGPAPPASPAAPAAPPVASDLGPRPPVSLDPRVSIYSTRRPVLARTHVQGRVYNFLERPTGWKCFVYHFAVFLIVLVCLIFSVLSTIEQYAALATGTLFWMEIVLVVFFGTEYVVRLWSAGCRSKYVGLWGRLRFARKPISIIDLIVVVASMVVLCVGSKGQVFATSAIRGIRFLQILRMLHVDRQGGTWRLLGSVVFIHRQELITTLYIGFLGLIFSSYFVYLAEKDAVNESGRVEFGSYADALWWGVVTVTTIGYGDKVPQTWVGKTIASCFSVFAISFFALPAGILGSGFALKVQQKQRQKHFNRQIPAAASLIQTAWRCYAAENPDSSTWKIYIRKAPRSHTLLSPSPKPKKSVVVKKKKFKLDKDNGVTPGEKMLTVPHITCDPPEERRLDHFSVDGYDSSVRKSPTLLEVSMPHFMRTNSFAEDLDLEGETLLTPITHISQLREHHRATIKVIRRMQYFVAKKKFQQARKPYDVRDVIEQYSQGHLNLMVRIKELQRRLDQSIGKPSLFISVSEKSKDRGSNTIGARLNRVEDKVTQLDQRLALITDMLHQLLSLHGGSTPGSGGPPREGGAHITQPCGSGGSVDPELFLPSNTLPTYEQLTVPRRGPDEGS
Sequence of Potassium voltage-gated channel subfamily KQT member 2 (Rattus norvegicus) (O88943 whole entry, looked up): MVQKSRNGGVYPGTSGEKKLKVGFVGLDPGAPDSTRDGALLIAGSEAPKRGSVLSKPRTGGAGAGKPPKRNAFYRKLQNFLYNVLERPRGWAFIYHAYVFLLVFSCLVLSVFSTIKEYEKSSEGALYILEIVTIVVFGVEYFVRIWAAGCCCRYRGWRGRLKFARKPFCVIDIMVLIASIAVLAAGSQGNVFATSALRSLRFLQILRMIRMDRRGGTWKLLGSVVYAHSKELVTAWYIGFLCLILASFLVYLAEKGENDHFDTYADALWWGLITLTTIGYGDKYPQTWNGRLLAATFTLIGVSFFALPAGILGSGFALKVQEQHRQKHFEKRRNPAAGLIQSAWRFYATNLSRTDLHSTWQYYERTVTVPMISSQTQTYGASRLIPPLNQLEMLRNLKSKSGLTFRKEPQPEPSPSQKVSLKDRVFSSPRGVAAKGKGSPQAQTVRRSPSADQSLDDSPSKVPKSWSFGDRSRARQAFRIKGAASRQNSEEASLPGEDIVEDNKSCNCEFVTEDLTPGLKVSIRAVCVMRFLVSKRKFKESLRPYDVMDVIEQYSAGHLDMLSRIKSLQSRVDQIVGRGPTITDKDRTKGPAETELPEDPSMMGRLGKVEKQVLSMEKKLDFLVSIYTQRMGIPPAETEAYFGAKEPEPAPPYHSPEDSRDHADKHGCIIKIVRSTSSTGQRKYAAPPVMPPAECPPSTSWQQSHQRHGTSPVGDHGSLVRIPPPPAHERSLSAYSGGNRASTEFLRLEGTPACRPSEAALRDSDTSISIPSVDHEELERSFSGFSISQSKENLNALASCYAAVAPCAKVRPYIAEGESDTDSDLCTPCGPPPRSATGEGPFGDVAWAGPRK
Sequence of Potassium voltage-gated channel subfamily E member 1 (Homo sapiens) + Potassium voltage-gated channel subfamily KQT member 1 (Homo sapiens) (P51787 whole entry, looked up): as the sequence (P51787 whole entry, looked up) above

SMILES	outcome [1]	outcome [2]	outcome [3]	outcome [4]	outcome [5]	potentiation [2]	potentiation [3]	activation [5]
Cc1ccsc1/C=N\NC(=O)c1n[nH]c2c1CCC2	inactive	inactive	inactive	inactive	inactive			
O=C(CN(CC1CCCO1)C(=O)CNS(=O)(=O)c1ccc(Cl)cc1)NC1CCCC1 (stereo not given)	inactive	inactive	inactive	inactive	inactive			
Cn1ccnc1C(=O)c1cccc([N+](=O)[O-])c1	inactive		inactive	inactive	inactive	18.5% (active)		
Cc1ccc(C)c(NC(=S)NNC(=O)c2csc3c2CCCC3)c1	inactive		inactive	inactive	inactive	20.5% (active)		
S=c1[nH]nc(-c2cccs2)n1/N=C/c1cn(-c2ccccc2)nc1-c1ccccc1	inactive		inactive	inactive	inactive	22% (active)		
COc1cc(O)c2c(=O)c(-c3ccc(O[C@@H]4O[C@H](CO)[C@@H](O)[C@H](O)[C@H]4O)cc3)coc2c1	inactive	inactive	inactive	inactive	inactive			
O=C(O)CCn1c(-c2ccccc2)cc2ccccc21	inactive	inactive	inactive	inactive	inactive			
Cn1cccc1C(=O)NNC(=O)COc1ccccc1F	inactive	inactive	inactive	inactive	inactive			
O=[N+]([O-])c1ccc(S(=O)(=O)CC(CN2CCCCC2)N2CCCCC2)cc1 (stereo not given)	inactive	inactive	inactive	inactive	inactive			
O=C(CCN1Cc2ccccc2C1)c1ccc2c(c1)OCCO2	inactive		inactive	inactive	inactive	45.5% (active)		
CCOC(=O)c1c(C)cccc1OCC(N)=O	inactive	inactive	inactive	inactive	inactive			
Cc1ccc(C(=O)CSc2nnc3c4ccccc4nc(C(C)(C)C)n23)cc1	inactive	inactive	inactive	inactive	inactive			
CCOC(=O)CSC(=S)NC(=O)c1ccc(OC)cc1	inactive			inactive	inactive	18.5% (active)	147% (active)	
O=C(CN1CCCCCC1)Nc1ccc(Oc2ccccc2)cc1	inactive	inactive	inactive	inactive	inactive			
CC(C)(C)NCC(O)CON=C1c2ccccc2-c2ccccc21 (stereo not given)	inactive	inactive	inactive	inactive				15.2% (active)
CS(=O)(=O)c1ccc(C(=O)OCc2nnc(-c3ccccc3)o2)cc1[N+](=O)[O-]	inactive	inactive	inactive	inactive	inactive			
O=C(NCc1ccccn1)C1CCN(Cc2cccc(OCc3ccccc3)c2)CC1	inactive	inactive	inactive	inactive	inactive			
Nc1nnc(SCC(=O)N2CCN(c3ccccc3)CC2)n1-c1ccccc1	inactive	inactive	inactive	inactive	inactive			
COc1ccc(C(=O)/C=C/C(=O)N(CC(=O)NC2CCCCC2)Cc2cccs2)c(O)c1	inactive	inactive	inactive	inactive	inactive			
O=c1c2cc(Cl)ccc2[nH]c(=S)n1Cc1cccs1	inactive	inactive		inactive	inactive		142% (active)	

SMILES	outcome [1]	outcome [2]	outcome [3]	outcome [4]	outcome [5]	potentiation [2]	potentiation [3]	activation [5]
CC(C)CCn1c(SCC(=O)NC2CC2)nc2cc(Cl)ccc2c1=O	inactive	inactive	inactive	inactive	inactive			
S=c1[nH]nc(-c2ccco2)n1/N=C/c1cccc(Cl)c1Cl	inactive		inactive	inactive	inactive	23.5% (active)		
O=C1C(Nc2ccc(O)cc2)=C/C(=N/S(=O)(=O)c2cccs2)c2ccccc21	inactive		inactive	inactive	inactive	17.5% (active)		
S=C1N(c2ccccc2)C(c2ccccc2)N2CCCN12 (stereo not given)	inactive	inactive	inactive	inactive	inactive			
COc1ccc(OCCCC(=O)NNC(=O)CCN2CCN(c3ccccc3)CC2)cc1	inactive			inactive	inactive	19% (active)	142% (active)	
Clc1ccc(C2=Nn3c(nnc3-c3n[nH]c4c3CCC4)SC2)cc1Cl	inactive	inactive	inactive	inactive	inactive			
CCC(C)NC(=O)Cn1c(-c2ccccc2)cc(C(C)=O)c1C (stereo not given)	inactive		inactive	inactive	inactive	22% (active)		
CCN(Cc1ccccc1)C1CCN(Cc2ccccc2)CC1	inactive	inactive	inactive	inactive	inactive			
FC(F)(F)c1cccc(CN2CCC(c3cc(-c4cccs4)n[nH]3)CC2)c1	inactive	inactive	inactive	inactive	inactive			
Cc1ccc(NC(=O)Nc2ccc3c(c2)CCC3)cc1	inactive	inactive	inactive	inactive	inactive			
Cc1ccc(Nc2ccc([N+](=O)[O-])cn2)cc1Cl	inactive	inactive		inactive	inactive		144% (active)	
COC(=O)c1sc(NC(=S)NC(=O)c2cccc(C)c2)nc1C	inactive	inactive	inactive	inactive	inactive			
O=C(NNc1ncc(C(F)(F)F)cc1Cl)c1ccc(Cl)c(Cl)c1	inactive	inactive		inactive	inactive		198% (active)	
COc1ccc(CNC(=O)CSc2nc3ccc(OC)cc3[nH]2)cc1	inactive	inactive	inactive	inactive	inactive			
CCOC(=O)Cn1c(C(=O)OCC)cc2sccc21	inactive		inactive	inactive	inactive	35.5% (active)		
S=C(NCCc1ccccc1)N/N=C/C1CCCCC1	inactive	inactive	inactive	inactive	inactive			
CC(Oc1ccc2ccccc2c1)C(=O)NNC(=S)NC(=O)c1ccco1 (stereo not given)	inactive			inactive		93% (active)	214% (active)	15.3% (active)
CCN(CC)S(=O)(=O)c1cccc(C(=O)N/N=C/c2cccc(O)c2O)c1	inactive	inactive	inactive	inactive	inactive			
CCC1CCCCN1CCCNC(=O)CSc1nc2nc(C)c(Cc3ccccc3)c(C)n2n1 (stereo not given)	inactive	inactive	inactive	inactive	inactive			
CCCSc1ncnc2c1oc1ccccc12	inactive	inactive	inactive	inactive	inactive			

SMILES	outcome [1]	outcome [2]	outcome [3]	outcome [4]	outcome [5]	potentiation [2]	potentiation [3]	activation [5]
O=C(NCc1ccccc1)c1ccc2c(c1)C(=O)N(Cc1cccnc1)C2=O	inactive		inactive	inactive	inactive	17.5% (active)		
O=C(NC(=S)Nc1cc(C(F)(F)F)ccc1N1CCOCC1)c1sc2ccccc2c1Cl	inactive	inactive	inactive	inactive	inactive			
CN(CC(=O)NCc1ccccc1Cl)CC(=O)Nc1cccc(F)c1	inactive	inactive	inactive	inactive	inactive			
Cc1cc(-c2cccs2)c(C#N)c(=S)[nH]1	inactive	inactive	inactive	inactive	inactive			
Oc1c(Br)cc(Br)cc1CNc1cccc2cccnc12	inactive		inactive	inactive	inactive	28.5% (active)		
CCCC(=O)n1nc(-c2ccc(C)cc2)nc1NCc1ccco1	inactive			inactive	inactive	80% (active)	148% (active)	
COc1cccc(NC(=S)N/N=C2/CCCCc3ccccc32)c1	inactive		inactive	inactive	inactive	26% (active)		
S=c1[nH]nc(-c2ccco2)n1/N=C/C(Cl)=C/c1ccccc1	inactive		inactive	inactive	inactive	26% (active)		
O=C(O)CCCN1C(=O)/C(=C/c2ccc(-c3nc4ccccc4s3)o2)SC1=S	inactive			inactive	inactive	21.5% (active)	143% (active)	
Cc1ccc(C)c(/C=N/n2cc(-c3ccccc3)[nH]c2=S)c1	inactive		inactive	inactive	inactive	24.5% (active)		
O=C(NC(=S)Nc1cc(C(F)(F)F)ccc1Cl)c1ccccc1	inactive	inactive	inactive	inactive	inactive			
OCCNCc1cc(Br)ccc1OCc1ccccc1Cl	inactive	inactive	inactive	inactive	inactive			
Cc1cccc(NC(=O)c2cccc(NC(=O)Cc3cccs3)c2)c1	inactive		inactive	inactive	inactive	17.5% (active)		
Cc1cc(/C=N/NC(=O)C(O)(c2ccccc2)c2ccccc2)c(C)n1-c1ccccc1	inactive	inactive	inactive	inactive	inactive			
C=CCNC(=S)Nc1sc2c(c1C(=O)OCC)CCN(C(=O)OCC)C2	inactive	inactive	inactive	inactive	inactive			
COc1ccc(Cl)cc1C(=O)NNC(=S)NC(=O)c1cc(-c2ccccc2)nc2ccccc12	inactive	inactive	inactive	inactive	inactive			
COC(=O)N1C(=O)[C@@](Cc2ccccc2)(c2ccccc2)N1C(=O)OC	inactive		inactive	inactive	inactive	24% (active)		
Cc1cc(C(=O)NCc2ccc(S(N)(=O)=O)cc2)ccc1[N+](=O)[O-]	inactive	inactive	inactive	inactive	inactive			
CCN(c1ccccc1)S(=O)(=O)c1ccc(NC(=S)NC(=O)c2ccc(Br)o2)cc1	inactive			inactive	inactive	76% (active)	168% (active)	
C=CCn1c(=S)[nH]c2cc(-c3ccccc3)sc2c1=O	inactive	inactive	inactive	inactive	inactive			
